Converted amounts (≈) assume the structure as drawn.
Assays:
Type in all cases: functional
[1] = system: Prevotella nanceiensis; assay: Antimicrobial activity against Prevotella nanceiensis LBN 298 deficient in nim gene assessed as inhibition of growth at 48 hrs by Etest method; conditions: Hoylesella nanceiensis, LBN 298, 48 h
Outline: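 Metronidazole Etest, per the manufacturer's instructions, on brucella blood agar with hemin and vitamin K1. Read after 48 h at 35°C under anaerobic conditions. Breakpoints were ≤ 4 μg/ml susceptible and ≥ 8 μg/ml resistant (EUCAST). Duplicate assays.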

[2] = system: Prevotella bivia; assay: Antimicrobial activity against Prevotella bivia LBN 332 deficient in nimI gene assessed as inhibition of growth after three consecutive subcultures on compound free medium by agar dilution method
Outline: (§1)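 Stability of induced resistance: metronidazole-selected isolates were subcultured three consecutive times on drug-free brucella blood agar (5% sheep blood, hemin, vitamin K1) under anaerobic conditions, then MIC was redetermined by CLSI agar dilution. Resistance was called stable if the MIC held within ±1 dilution. Duplicate experiments.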

[3] = system: Prevotella baroniae; assay: Antimicrobial activity against Prevotella baroniae LBN 466 expressing nim gene assessed as inhibition of growth at 48 hrs by agar dilution method; conditions: Segatella baroniae, LBN 466, 48 h
Outline: (§2)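 Metronidazole MIC by agar dilution (CLSI M11-A7) on brucella agar with 5% sheep blood, hemin and vitamin K1. Plates were read after 48 h at 35°C under anaerobic conditions. Susceptible was MIC ≤ 4 μg/ml and resistant MIC ≥ 8 μg/ml (EUCAST). B. fragilis ATCC 25285T and B. thetaiotaomicron ATCC 29741 were run as controls. Duplicate assays.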

[4] = system: Prevotella nanceiensis; assay: Antimicrobial activity against Prevotella nanceiensis LBN 410 deficient in nimI gene assessed as inhibition of growth after three consecutive subcultures on compound free medium by agar dilution method; conditions: Hoylesella nanceiensis; outline: as §1
[5] = system: Prevotella bivia; assay: Antimicrobial activity against slow growing colonies of Prevotella bivia LBN 330 deficient in nim gene assessed as inhibition of growth at 48 hrs by agar dilution method; conditions: LBN 330, 48 h
Outline: (§3)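 Slowly growing colonies inside the Etest inhibition zone, seen after prolonged incubation (an additional 72 h after the 48 h reading), were subcultured without antibiotic. They were then retested for metronidazole MIC by agar dilution on supplemented brucella blood agar under anaerobic conditions.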

[6] = system: Prevotella bivia; assay: Antimicrobial activity against slow growing colonies of Prevotella bivia LBN 333 deficient in nim gene assessed as inhibition of growth at 48 hrs by agar dilution method; conditions: LBN 333, 48 h; outline: as §3
[7] = system: Prevotella bivia; assay: Antimicrobial activity against Prevotella bivia LBN 445 deficient in nim gene assessed as inhibition of growth at 48 hrs by agar dilution method; conditions: LBN 445, 48 h
Outline: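 Agar dilution MIC on brucella agar with 5% sheep blood, hemin and vitamin K1, following CLSI M11-A7. Plates read after 48 h at 35°C under anaerobic conditions, with B. fragilis ATCC 25285T and B. thetaiotaomicron ATCC 29741 as controls. Assays in duplicate. Isolates kept at −80°C in brucella broth with 15% glycerol. Interpretation used EUCAST breakpoints (S ≤4, R ≥8 μg/ml).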

[8] = system: Prevotella bivia; assay: Antimicrobial activity against slow growing colonies of Prevotella bivia LBP 38 deficient in nim gene assessed as inhibition of growth at 48 hrs by agar dilution method; conditions: LBP 38, 48 h
Outline: (§4)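 Metronidazole MIC by agar dilution per CLSI M11-A7 on brucella agar with 5% sheep blood, hemin and vitamin K1. Plates incubated anaerobically at 35°C and read at 48 h, with a second reading after a further 72 h. B. fragilis ATCC 25285T and B. thetaiotaomicron ATCC 29741 served as controls. Done in duplicate; EUCAST breakpoints applied (S ≤4, R ≥8 μg/ml).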

[9] = system: Prevotella nanceiensis; assay: Antimicrobial activity against Prevotella nanceiensis LBN 293b deficient in nimI gene assessed as inhibition of growth after several passages on plates containing increasing concentration of compound by agar dilution method; conditions: Hoylesella nanceiensis
Outline: (§5)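 Induction of metronidazole resistance: bacterial suspensions inoculated onto brucella blood agar (5% sheep blood, hemin, vitamin K1) containing metronidazole at increasing concentrations, grown anaerobically at 37°C. Colonies growing at the highest concentration were retested for MIC by CLSI agar dilution on the same agar. Duplicate experiments.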

[10] = system: Prevotella baroniae; assay: Antimicrobial activity against Prevotella baroniae LBN 475 expressing nim gene assessed as inhibition of growth at 48 hrs by agar dilution method; conditions: Segatella baroniae, LBN 475, 48 h; outline: as §2
[11] = system: Prevotella bivia; assay: Antimicrobial activity against slow growing colonies of Prevotella bivia LBP 78 deficient in nim gene assessed as inhibition of growth at 48 hrs by agar dilution method; conditions: LBP 78, 48 h; outline: as §4
[12] = system: Prevotella bivia; assay: Antimicrobial activity against Prevotella bivia LBP 51 deficient in nim gene assessed as inhibition of growth at 48 hrs by agar dilution method; conditions: LBP 51, 48 h; outline: as §2
[13] = system: Prevotella baroniae; assay: Antimicrobial activity against Prevotella baroniae LBP19 expressing nimI gene assessed as inhibition of growth after three consecutive subcultures on compound free medium by agar dilution method; conditions: Segatella baroniae; outline: as §1
[14] = system: Prevotella bivia; assay: Antimicrobial activity against Prevotella bivia LBN 332 deficient in nim gene assessed as inhibition of growth at 48 hrs by agar dilution method; conditions: LBN 332, 48 h; outline: as §2
[15] = system: Prevotella buccae; assay: Antimicrobial activity against Prevotella buccae LBN 465 deficient in nimI gene assessed as inhibition of growth after three consecutive subcultures on compound free medium by agar dilution method; conditions: Segatella buccae
Outline: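 Resistance induction: bacterial suspensions were plated on supplemented brucella blood agar with rising metronidazole concentrations. Colonies from the highest concentration were tested by agar dilution. MIC was then redetermined after three consecutive subcultures on drug-free agar. Resistance counted as stable if the MIC held within ±1 dilution. Anaerobic growth at 37°C. Duplicate experiments.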

[16] = system: Prevotella bivia; assay: Antimicrobial activity against slow growing colonies of Prevotella bivia LBN 350 deficient in nim gene assessed as inhibition of growth at 48 hrs by agar dilution method; conditions: LBN 350, 48 h; outline: as §3
[17] = system: Prevotella bivia; assay: Antimicrobial activity against slow growing colonies of Prevotella bivia LBN 365 deficient in nim gene assessed as inhibition of growth at 48 hrs by agar dilution method; conditions: LBN 365, 48 h; outline: as §4
[18] = system: Prevotella bivia; assay: Antimicrobial activity against Prevotella bivia LBN 464 deficient in nim gene assessed as inhibition of growth at 48 hrs by agar dilution method; conditions: LBN 464, 48 h; outline: as §2
[19] = system: Prevotella bivia; assay: Antimicrobial activity against Prevotella bivia LBP 65 deficient in nim gene assessed as inhibition of growth at 48 hrs by agar dilution method; conditions: LBP 65, 48 h; outline: as §2
[20] = system: Prevotella bivia; assay: Antimicrobial activity against slow growing colonies of Prevotella bivia LBN 346 deficient in nim gene assessed as inhibition of growth at 48 hrs by agar dilution method; conditions: LBN 346, 48 h; outline: as §3
[21] = system: Prevotella baroniae; assay: Antimicrobial activity against Prevotella baroniae LBN 430 expressing nimI gene assessed as inhibition of growth after several passages on plates containing increasing concentrations of compound by agar dilution method; conditions: Segatella baroniae; outline: as §5
[22] = system: Prevotella bivia; assay: Antimicrobial activity against Prevotella bivia LBN 336 deficient in nim gene assessed as inhibition of growth at 48 hrs by agar dilution method; conditions: LBN 336, 48 h; outline: as §2
[23] = system: Prevotella nanceiensis; assay: Antimicrobial activity against Prevotella nanceiensis LBP 66 deficient in nim gene assessed as inhibition of growth at 48 hrs by agar dilution method; conditions: Hoylesella nanceiensis, LBP 66, 48 h; outline: as §2
[24] = system: Prevotella nanceiensis; assay: Antimicrobial activity against slow growing colonies of Prevotella nanceiensis LBN 293b deficient in nim gene assessed as inhibition of growth at 48 hrs by agar dilution method; conditions: Hoylesella nanceiensis; outline: as §4

In the case of `Cc1ncc([N+](=O)[O-])n1CCO` [METRONIDAZOLE], the MIC [1] is reported as 4 µg/mL (≈ 23.4 µM), the MIC [2] is reported as greater than 256 µg/mL and the MIC [3] is reported as 2 µg/mL (≈ 11.7 µM). The MIC [4] was 256 µg/mL (≈ 1500 µM), the MIC [5] was 16 µg/mL (≈ 93.5 µM) and the MIC [6] was 32 µg/mL (≈ 187 µM). The MIC [7] was 0.5 µg/mL (≈ 2.92 µM), the MIC [8] was 8 µg/mL (≈ 46.7 µM) and the MIC [9] was 256 µg/mL (≈ 1500 µM). It also gave an MIC [10] of 4 µg/mL (≈ 23.4 µM), an MIC [11] of 8 µg/mL (≈ 46.7 µM) and an MIC [12] of 2 µg/mL (≈ 11.7 µM). For the same molecule, the MIC [13] was 128 µg/mL (≈ 748 µM), the MIC [14] was 4 µg/mL (≈ 23.4 µM) and the MIC [15] was 64 µg/mL (≈ 374 µM). It also gave an MIC [16] of 16 µg/mL (≈ 93.5 µM), an MIC [17] of 8 µg/mL (≈ 46.7 µM) and an MIC [18] of 8 µg/mL (≈ 46.7 µM). It also gave an MIC [19] of 4 µg/mL (≈ 23.4 µM), an MIC [20] of 16 µg/mL (≈ 93.5 µM) and an MIC [21] of 128 µg/mL (≈ 748 µM). For the same molecule, the MIC [22] was 2 µg/mL (≈ 11.7 µM), the MIC [23] was 2 µg/mL (≈ 11.7 µM) and the MIC [24] was 32 µg/mL (≈ 187 µM).

From ChEMBL document CHEMBL1212735, “Metronidazole resistance in Prevotella spp. and description of a new nim gene in Prevotella baroniae” (2010)
